ChEMBL document CHEMBL1122032, “Dopaminergic activity of substituted 6-chloro-1-phenyl-2,3,4,5-tetrahydro-1H-3-benzazepines” (J Med Chem, 1982)
Activity calls are given as the source filed them. The rule behind the calls is not given here.

How the values were obtained:
[1] = Selectivity ratio of compound as ED15 relative to heart rate(HR) ED20; format: functional
Summary of the method: (§1)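 Secondary renal screen in anesthetized dogs: cumulative dose-response by infusing drug at progressively increasing rates, 5 min per dose level. RVR ED15 is the average minimum cumulative dose lowering RVR by 15%; maximum effect is the average maximum % fall in RVR. Selectivity ratios are separations between RVR ED15 and doses giving 30% change in iliac vascular resistance, 20% in MABP, 20% in HR.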

[2] = Selectivity ratio of compound as ratio of ED15 relative to mean arterial blood pressure(MABP) ED20; format: functional; summary of the method: as §1
Rattus norvegicus [3] = experiment: Central dopaminergic activity for minimum concentration which produced 500 rotations at the dose of 10 mg/kg (i.p.) in 2 h; I=Inactive; format: functional, organism-based; parameters: dose 10 mg/kg
Summary of the method: (§2)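 Rats with substantia nigra lesions scored for contralateral rotation after intraperitoneal dosing (routine), oral dosing for selected compounds, or intracaudal administration for intrinsic activity. RD500 and RD1000 are the minimum doses giving 500 and 1000 turns, respectively, in 2 h.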

Canis familiaris [4] = experiment: Compound was evaluated for determining renal vascular resistance(iv) in dogs; format: functional, Canis lupus familiaris; summary of the method: as §1
Canis familiaris [5] = organism: Canis familiaris; experiment: Renal vascular resistance was calculated as the ratio of the mean arterial blood pressure / mean renal blood flow; Significant activity; format: functional, organism-based; conditions: Canis lupus familiaris
Canis familiaris [6] = organism: Canis familiaris; experiment: Renal blood flow was measured in dogs; Highly significant activity; format: functional, organism-based; conditions: Canis lupus familiaris; Kidney
Canis familiaris [7] = organism: Canis familiaris; experiment: Compound was evaluated for average maximum percent decrease in renal vascular resistance in dogs; format: functional, Canis lupus familiaris; summary of the method: as §1
Rattus norvegicus [8] = organism: Rattus norvegicus; experiment: Adenylase cyclase activity in rat striatal membranes at the concentration of 10e-6; format: functional; conditions: Striatum, Membrane
Rattus norvegicus [9] = experiment: Central dopaminergic activity for minimum concentration which produced 500 rotations at the dose of 10 mg/kg (i.p.) in 2 h; format: functional; conditions: route intraperitoneal; summary of the method: as §2
Rattus norvegicus [10] = organism: Rattus norvegicus; experiment: Adenylase cyclase activity in rat striatal membranes at the concentration of 10e-5; format: functional; conditions: Striatum, Membrane
Canis familiaris [11] = organism: Canis familiaris; experiment: Renal vascular resistance was calculated as the ratio of the mean arterial blood pressure / mean renal blood flow; I=Inactive; format: functional, organism-based; conditions: Canis lupus familiaris
Canis familiaris [12] = organism: Canis familiaris; experiment: Renal blood flow was measured in dogs; I=Inactive; format: functional, organism-based; conditions: Canis lupus familiaris; Kidney
Rattus norvegicus [13] = experiment: Central dopaminergic activity against contralateral rotation(1000) in lesioned rats(po) in 2 h; format: functional
Summary of the method: (§3)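 Oral dosing in rats with substantia nigra lesions, scoring contralateral rotations. RD1000 is the minimum dose producing 1000 turns in 2 h.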

Rattus norvegicus [14] = experiment: Central dopaminergic activity for minimum concentration which produced 500 rotations(ip) in 2 h; format: functional; summary of the method: as §2
Canis familiaris [15] = organism: Canis familiaris; experiment: Renal blood flow was measured in dogs; Significant activity; format: functional, organism-based; conditions: Canis lupus familiaris; Kidney
[16] = Selectivity ratio of Compound as ratio of ED15 relative to iliac vascular resistance(IVR) ED30; format: functional; summary of the method: as §1
Rattus norvegicus [17] = experiment: Central dopaminergic activity against contralateral rotation(1000) in lesioned rats at the dose of 5.8(po) in 2 h; I=Inactive; format: functional, organism-based; summary of the method: as §3
Canis familiaris [18] = organism: Canis familiaris; experiment: Renal vascular resistance was calculated as the ratio of the mean arterial blood pressure / mean renal blood flow; Highly significant activity; format: functional, organism-based; conditions: Canis lupus familiaris
Rattus norvegicus [19] = experiment: Central dopaminergic activity for minimum concentration which produced 500 rotations at the dose of 2.0 mg/kg (i.p.) in 2 h; I=Inactive; format: functional, organism-based; parameters: dose 2 mg/kg; summary of the method: as §2
Rattus norvegicus [20] = organism: Rattus norvegicus; experiment: Adenylase cyclase activity in rat striatal membranes at the concentration of 10e-7; format: functional; conditions: Striatum, Membrane
Rattus norvegicus [21] = experiment: Central dopaminergic activity against contralateral rotation(1000) in lesioned rats at the dose of 10 mg/kg (p.o.) in 2 h; format: functional; conditions: route oral; summary of the method: as §3
Rattus norvegicus [22] = organism: Rattus norvegicus; experiment: Central dopaminergic activity against contralateral rotation(500) in lesioned rats(ic) in 2 h; format: functional; summary of the method: as §2
Rattus norvegicus [23] = organism: Rattus norvegicus; experiment: Adenylase cyclase activity in rat striatal membranes; format: functional, organism-based, Membrane; conditions: Striatum
Rattus norvegicus [24] = experiment: Central dopaminergic activity for minimum concentration which produced 500 rotations at the dose of 2 mg/kg (i.p.) in 2 h; I=Inactive; format: functional, organism-based; parameters: dose 2 mg/kg; summary of the method: as §2

SMILES	DA response (Rattus norvegicus [8])	DA response (Rattus norvegicus [10])	Ratio [1]	Ratio [2]	RVR ED15 (Canis familiaris [4])	RBF (Canis familiaris [6])	Decrease RVR (Canis familiaris [7])	RVR (Canis familiaris [11])	RD1000 (Rattus norvegicus [13])	RD500 (Rattus norvegicus [14])	Ratio [16]	RVR (Canis familiaris [18])	also measured
Br.C=CCN1CCc2c(cc(O)c(O)c2Cl)C(c2ccc(Cl)c(O)c2)C1 (configuration not stated)			>319	>319	0.019 mg/kg	Highly significant activity	39%						RD500 (Rattus norvegicus [3]): inactive; RVR (Canis familiaris [5]): Significant activity
CC(=O)Oc1cc2c(c(Cl)c1OC(C)=O)CCN(C)CC2c1ccccc1.Cl (configuration not stated)								inactive	2.2 mg/kg	0.025 mg/kg			RBF (Canis familiaris [12]): inactive
Br.Oc1cc2c(c(Cl)c1O)CCNCC2c1cc(Cl)c(O)c(Cl)c1 (configuration not stated)			>37	>37	0.165 mg/kg		18%				> 37		RD500 (Rattus norvegicus [3]): inactive; RBF (Canis familiaris [15]): Significant activity; RVR (Canis familiaris [5]): Significant activity
Cc1cccc(C2CN(Cc3ccco3)CCc3c2cc(O)c(O)c3Cl)c1 (configuration not stated)								inactive					RD500 (Rattus norvegicus [19]): inactive; RBF (Canis familiaris [12]): inactive
Br.C=CCN1CCc2c(cc(O)c(O)c2Cl)C(c2cccc(Cl)c2)C1 (configuration not stated)	92%	83%	>6072	>6072	0.022 mg/kg	Highly significant activity	38%	inactive		0.11 mg/kg	> 6070		RD1000 (Rattus norvegicus [21]): 1160 turns/2 h
Br.Oc1cc2c(c(Cl)c1O)CCNCC2c1ccccc1 (configuration not stated)					0.0035 mg/kg	Active	39%		4.04 mg/kg	0.03 mg/kg		Active	RD500 (Rattus norvegicus [22]): 0.22 ug rat-1
Br.C=CCN1CCc2c(cc(O)c(O)c2Cl)C(c2cccc(C)c2)C1 (configuration not stated)		96%				Highly significant activity			3 mg/kg	0.04 mg/kg		Significant activity	DA response (Rattus norvegicus [20]): 86%
Br.Oc1cccc(C2CNCCc3c2cc(O)c(O)c3Cl)c1 (configuration not stated)			1029	>6072	0.00035 mg/kg		49%				34		RD500 (Rattus norvegicus [3]): inactive; RBF (Canis familiaris [15]): Significant activity; RVR (Canis familiaris [5]): Significant activity; EC50 (Rattus norvegicus [23]): 45 nM
CCCN1CCc2c(cc(O)c(O)c2Cl)C(c2ccccc2)C1 (configuration not stated)								inactive					RBF (Canis familiaris [15]): Significant activity; RD500 (Rattus norvegicus [24]): inactive
Br.Oc1ccc(C2CNCCc3c2cc(O)c(O)c3Cl)cc1Br (configuration not stated)			>2995	>2995	0.002 mg/kg		26%				15		

The next lines start with results.

DA response (Rattus norvegicus [8])	DA response (Rattus norvegicus [10])	SMILES	Ratio [1]	Ratio [2]	RVR ED15 (Canis familiaris [4])	RBF (Canis familiaris [6])	Decrease RVR (Canis familiaris [7])	RVR (Canis familiaris [11])	RD1000 (Rattus norvegicus [13])	RD500 (Rattus norvegicus [14])	Ratio [16]	RVR (Canis familiaris [18])	also measured
30%	55%	Br.Cc1ccccc1C1CNCCc2c1cc(O)c(O)c2Cl (configuration not stated)						inactive					Contralateral turns in 2 h (Rattus norvegicus [9]): 663 turns/2 h; RBF (Canis familiaris [12]): inactive
59%	64%	Br.Oc1cc2c(c(Cl)c1O)CCNCC2c1cccc(C(F)(F)F)c1 (configuration not stated)	75	>6072	0.008 mg/kg	Highly significant activity	44%			0.71 mg/kg	10	Significant activity	RD1000 (Rattus norvegicus [17]): inactive
	94%	Br.Cc1cccc(C2CNCCc3c2cc(O)c(O)c3Cl)c1 (configuration not stated)	7	>6072	0.015 mg/kg	Highly significant activity	56%			0.47 mg/kg	1	Significant activity	DA response (Rattus norvegicus [20]): 76%
22%	13%	Br.CN1CCc2c(cc(O)c(O)c2Cl)C(c2cccc(Cl)c2)C1 (configuration not stated)						inactive	3.2 mg/kg	0.03 mg/kg			RBF (Canis familiaris [12]): inactive
48%	55%	Br.CCN1CCc2c(cc(O)c(O)c2Cl)C(c2ccccc2)C1 (configuration not stated)	>6072	18	0.045 mg/kg	Highly significant activity	16%		4.9 mg/kg	0.015 mg/kg	0.1	Significant activity	
82%	90%	Br.Oc1cc2c(c(Cl)c1O)CCNCC2c1cccc(Cl)c1 (configuration not stated)				Highly significant activity		inactive		0.3 mg/kg			RD1000 (Rattus norvegicus [21]): 602 turns/2 h
